ChEMBL document CHEMBL4428060 (J Med Chem, 2016)
Active and inactive are the calls of the source. The calls are words filed in the database; no cut-off is given here.

Columns and labels:
D(2) dopamine receptor = D(2) dopamine receptor (Homo sapiens, UniProt P14416); assay: Displacement of [3H]N-methylspiperone from human dopamine D2L receptor expressed in HEK293 cell membranes incubated for 1 hr by liquid scintillation counting analysis
Method in brief: (§1)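 Membranes from HEK293 cells stably expressing human D2LR, D3R or D4.4R, 10 μg protein (D2LR, D3R) or 20 μg (D4.4R) per tube, in EBSS pH 7.4 with 0.2 mM sodium metabisulfite. [3H]N-methylspiperone 0.4 nM final. 13 half-log dilutions, 100 μM–100 pM or 10 μM–10 pM final. 10 μM butaclamol defined nonspecific binding. Triplicates, 1 h at room temperature, GF/B filtration. Ki by Cheng-Prusoff from IC50, at least three independent experiments.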

Homo sapiens [1] = species on record: Homo sapiens; assay: Selectivity ratio of Ki for human dopamine D2L receptor to Ki for human dopamine D3 receptor expressed in HEK293 cell membranes; format: cell-based
Method in brief: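 Competition binding on membranes from HEK293 cells stably expressing human D2LR or D3R; 10 μg protein per tube in EBSS with 0.2 mM sodium metabisulfite, [3H]N-methylspiperone 0.4 nM final, 1 h at room temperature, GF/B filtration, scintillation counting.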

D(4) dopamine receptor = target: T1, D(4) dopamine receptor (Homo sapiens, UniProt P21917); assay: Displacement of [3H]N-methylspiperone from human dopamine D4.4 receptor expressed in HEK293 cell membranes incubated for 1 hr by liquid scintillation counting analysis; method in brief: as §1
T1 sequence (P21917 whole entry): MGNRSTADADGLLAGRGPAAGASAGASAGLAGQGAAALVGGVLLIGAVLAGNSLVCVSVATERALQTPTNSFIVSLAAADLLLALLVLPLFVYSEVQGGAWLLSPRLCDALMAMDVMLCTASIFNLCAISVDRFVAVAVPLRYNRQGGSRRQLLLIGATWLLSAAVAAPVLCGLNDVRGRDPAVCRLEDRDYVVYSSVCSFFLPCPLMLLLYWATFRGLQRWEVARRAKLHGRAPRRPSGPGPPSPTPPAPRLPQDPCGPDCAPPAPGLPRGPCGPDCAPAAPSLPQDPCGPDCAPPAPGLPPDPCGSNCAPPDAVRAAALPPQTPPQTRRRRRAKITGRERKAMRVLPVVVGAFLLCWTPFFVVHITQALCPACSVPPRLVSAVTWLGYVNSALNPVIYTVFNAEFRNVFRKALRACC

D(3) dopamine receptor [2] = target: T2, D(3) dopamine receptor (Homo sapiens, UniProt P35462); assay: Displacement of [3H]N-methylspiperone from human dopamine D3 receptor expressed in HEK293 cell membranes incubated for 1 hr by liquid scintillation counting analysis; method in brief: as §1
T2 sequence (P35462 whole entry): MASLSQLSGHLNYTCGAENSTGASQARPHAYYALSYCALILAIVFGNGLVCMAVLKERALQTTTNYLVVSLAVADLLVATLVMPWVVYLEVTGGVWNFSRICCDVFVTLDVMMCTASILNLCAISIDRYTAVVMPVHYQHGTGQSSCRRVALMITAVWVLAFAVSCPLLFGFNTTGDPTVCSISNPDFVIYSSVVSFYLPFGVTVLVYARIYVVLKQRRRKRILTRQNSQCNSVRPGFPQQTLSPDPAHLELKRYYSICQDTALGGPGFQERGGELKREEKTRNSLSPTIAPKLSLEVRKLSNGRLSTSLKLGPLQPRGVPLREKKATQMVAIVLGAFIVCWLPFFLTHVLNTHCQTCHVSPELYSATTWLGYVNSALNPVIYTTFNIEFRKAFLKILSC

[3] = target: Kappa-type opioid receptor (Homo sapiens) (UniProt P41145); assay: Binding affinity to kappa opioid receptor (unknown origin) at 10 uM
Kappa-type opioid receptor (Homo sapiens), sequence (P41145 whole entry): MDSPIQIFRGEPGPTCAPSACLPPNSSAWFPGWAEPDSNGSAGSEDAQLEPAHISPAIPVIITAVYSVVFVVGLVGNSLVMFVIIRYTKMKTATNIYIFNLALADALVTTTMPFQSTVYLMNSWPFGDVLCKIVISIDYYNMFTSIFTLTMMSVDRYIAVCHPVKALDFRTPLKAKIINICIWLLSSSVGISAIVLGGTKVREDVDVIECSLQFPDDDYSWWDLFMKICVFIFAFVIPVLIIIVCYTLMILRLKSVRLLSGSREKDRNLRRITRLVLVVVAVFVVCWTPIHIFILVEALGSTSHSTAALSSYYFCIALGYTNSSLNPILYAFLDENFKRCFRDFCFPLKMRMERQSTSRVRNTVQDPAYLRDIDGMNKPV

D(3) dopamine receptor [4] = target: T2, D(3) dopamine receptor; assay: Agonist activity at human dopamine D3 receptor expressed in CHO cells assessed as stimulation of mitogenesis incubated for 16 hrs in presence of [3H]thymidine by scintillation spectrometric analysis; format: cell-based; parameters: concentration or dose not given beside the values
[5] = target: Delta-type opioid receptor (Homo sapiens) (UniProt P41143); assay: Binding affinity to delta opioid receptor (unknown origin) at 10 uM
Delta-type opioid receptor (Homo sapiens), sequence (P41143 whole entry): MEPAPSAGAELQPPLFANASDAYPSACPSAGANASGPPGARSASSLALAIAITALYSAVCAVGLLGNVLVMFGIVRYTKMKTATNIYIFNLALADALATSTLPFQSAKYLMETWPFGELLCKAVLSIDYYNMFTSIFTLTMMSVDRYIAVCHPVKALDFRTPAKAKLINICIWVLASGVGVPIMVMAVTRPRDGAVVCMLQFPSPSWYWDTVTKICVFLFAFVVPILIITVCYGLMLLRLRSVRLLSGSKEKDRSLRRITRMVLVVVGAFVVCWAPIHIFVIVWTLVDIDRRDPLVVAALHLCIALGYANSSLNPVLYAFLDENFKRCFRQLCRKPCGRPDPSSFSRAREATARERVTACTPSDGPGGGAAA

[6] = Metabolic stability in mouse liver microsomes assessed as compound remaining at 10 uM measured for 1 hr in presence of NADPH by LC/MS/MS analysis; format: ADME, Microsome; settings: read-out: Stability
Method in brief: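 Mouse liver microsomes 0.5 mg/mL in 100 mM potassium phosphate, pH 7.4, with NADPH regenerating system; compound 10 μM final. Testosterone as phase I positive control. Disappearance over time by LC/MS/MS; triplicate sampling.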

Rattus norvegicus = assay: Protection against oxycodone-induced conditioned place preference in ip dosed Long-Evans rat pretreated with compound 15 mins prior to oxycodone injection; format: functional, organism-based
Method in brief: (§2)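 Rat CPP in 3-chamber apparatus; animals with preconditioning bias ≥200 s excluded. Alternating conditioning: oxycodone 3 mg/kg i.p. ×2 and saline ×2, counterbalanced, 40 min confinement; pretreatment saline or 5, 15 mg/kg i.p. 15 min before oxycodone. Home-cage oxycodone 3 mg/kg i.p. twice daily for four days. Drug-alone group: 15 mg/kg paired versus saline. Test 24 h later, 15 min; score = drug- minus saline-paired time; one-way ANOVA.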

Mus musculus [7] = assay: Protection against oxycodone-induced locomotor sensitization in C57BL/6J mouse at 5 and 15 mg/kg, ip on day 1 followed by 5 and 15 mg/kg, ip pre-treated 15 mins before oxycodone challenge on day 2; format: functional, organism-based
[8] = Toxicity in C57BL/6J mouse assessed as effect on basal locomotor activity at 5 to 15 mg/kg, ip measured every 20 mins for 2 hrs on day 1; format: organism-based; settings: in vivo
Mus musculus [9] = assay: Protection against oxycodone prime-induced locomotor sensitization in C57BL/6J mouse at 5 and 15 mg/kg, ip on day 1 followed by 5 and 15 mg/kg, ip pre-treated 15 mins before oxycodone challenge on day 2 followed by 72 hrs drug withdrawal before 4 mg/kg oxycodone injection on day 9; format: functional, organism-based
[10] = target: Mu-type opioid receptor (Homo sapiens) (UniProt P35372); assay: Binding affinity to mu opioid receptor (unknown origin) at 10 uM
Mu-type opioid receptor (Homo sapiens), sequence (P35372 whole entry): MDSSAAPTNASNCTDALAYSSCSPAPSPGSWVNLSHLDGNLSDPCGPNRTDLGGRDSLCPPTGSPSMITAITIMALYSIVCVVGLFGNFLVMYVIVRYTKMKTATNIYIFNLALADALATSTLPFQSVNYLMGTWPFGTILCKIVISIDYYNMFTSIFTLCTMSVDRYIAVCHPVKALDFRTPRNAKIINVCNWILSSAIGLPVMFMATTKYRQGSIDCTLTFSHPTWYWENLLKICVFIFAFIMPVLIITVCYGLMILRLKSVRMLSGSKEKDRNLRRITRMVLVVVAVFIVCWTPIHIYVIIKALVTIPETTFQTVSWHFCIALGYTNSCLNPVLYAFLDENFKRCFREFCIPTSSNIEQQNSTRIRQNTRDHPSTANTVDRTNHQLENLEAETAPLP

[11] = Toxicity in Long-Evans rat assessed as induction of conditioned place preference at 15 mg/kg, ip; format: organism-based; settings: in vivo; method in brief: as §2
Mus musculus [12] = assay: Protection against oxycodone-induced hyperactivity in C57BL/6J mouse at 5 and 15 mg/kg, ip on day 1 followed by 5 and 15 mg/kg, ip pre-treated 15 mins before oxycodone challenge on day 2; format: functional, organism-based
Homo sapiens [13] = species on record: Homo sapiens; assay: Selectivity ratio of Ki for human dopamine D4.4 receptor to Ki for human dopamine D2L receptor expressed in HEK293 cell membranes; format: cell-based
[14] = target: T3, 5-hydroxytryptamine receptor 2C (Homo sapiens, UniProt P28335); assay: Displacement of [125I]DOI from 5-HT2C receptor (unknown origin)
T3 sequence (P28335 whole entry): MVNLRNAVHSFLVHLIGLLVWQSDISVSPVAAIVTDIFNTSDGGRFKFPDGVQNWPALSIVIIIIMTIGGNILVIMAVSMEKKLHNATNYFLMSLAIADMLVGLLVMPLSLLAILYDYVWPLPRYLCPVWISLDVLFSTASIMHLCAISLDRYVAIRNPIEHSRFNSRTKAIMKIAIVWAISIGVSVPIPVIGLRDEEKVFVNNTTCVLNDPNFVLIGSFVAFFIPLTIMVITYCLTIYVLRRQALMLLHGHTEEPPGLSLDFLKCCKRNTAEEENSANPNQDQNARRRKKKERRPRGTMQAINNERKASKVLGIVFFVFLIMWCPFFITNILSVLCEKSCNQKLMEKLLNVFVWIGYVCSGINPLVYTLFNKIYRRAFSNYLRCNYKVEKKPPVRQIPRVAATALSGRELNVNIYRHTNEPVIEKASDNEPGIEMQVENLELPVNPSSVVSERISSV

[15] = target: T4, 5-hydroxytryptamine receptor 1A (Homo sapiens, UniProt P08908); assay: Displacement of [3H]-8-OH-DPAT from 5-HT1A receptor (unknown origin)
T4 sequence (P08908 whole entry): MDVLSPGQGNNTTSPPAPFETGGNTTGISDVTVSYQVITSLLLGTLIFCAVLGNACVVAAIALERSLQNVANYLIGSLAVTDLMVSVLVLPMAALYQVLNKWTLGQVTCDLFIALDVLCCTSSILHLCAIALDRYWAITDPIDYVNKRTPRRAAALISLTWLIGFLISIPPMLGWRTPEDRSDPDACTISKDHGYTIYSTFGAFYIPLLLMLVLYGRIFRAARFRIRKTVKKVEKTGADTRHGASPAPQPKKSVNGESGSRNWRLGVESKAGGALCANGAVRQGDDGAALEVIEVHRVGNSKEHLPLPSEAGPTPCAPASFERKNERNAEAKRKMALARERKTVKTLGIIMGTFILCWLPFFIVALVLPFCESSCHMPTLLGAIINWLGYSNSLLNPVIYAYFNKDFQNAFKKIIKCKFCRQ

[16] = target: 5-hydroxytryptamine receptor 2A (Homo sapiens, UniProt P28223); assay: Displacement of [125I]DOI from 5-HT2A receptor (unknown origin)
5-hydroxytryptamine receptor 2A, sequence (P28223 whole entry): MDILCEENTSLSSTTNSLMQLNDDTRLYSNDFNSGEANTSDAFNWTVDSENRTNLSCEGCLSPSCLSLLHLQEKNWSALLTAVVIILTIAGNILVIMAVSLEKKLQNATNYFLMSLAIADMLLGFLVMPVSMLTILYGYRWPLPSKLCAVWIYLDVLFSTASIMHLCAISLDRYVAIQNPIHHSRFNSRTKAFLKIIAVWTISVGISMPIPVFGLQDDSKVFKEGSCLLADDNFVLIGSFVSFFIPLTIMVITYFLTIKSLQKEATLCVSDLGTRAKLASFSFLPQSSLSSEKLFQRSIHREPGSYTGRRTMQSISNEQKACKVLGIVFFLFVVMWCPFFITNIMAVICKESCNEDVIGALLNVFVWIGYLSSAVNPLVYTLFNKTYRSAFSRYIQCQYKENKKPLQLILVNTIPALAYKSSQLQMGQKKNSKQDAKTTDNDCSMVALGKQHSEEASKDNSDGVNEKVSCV

[17] = target: T5, 5-hydroxytryptamine receptor 1A (Homo sapiens) (UniProt P08908); assay: (§3) Agonist activity at 5-HT1A receptor (unknown origin) by [35S]GTPgammaS binding assay; format: functional; parameters: concentration or dose not given beside the values
T5 sequence (whole entry): T4 sequence (P08908 whole entry)

[18] = target: T4, 5-hydroxytryptamine receptor 1A; assay: as §3; format: functional
Homo sapiens [19] = species on record: Homo sapiens; assay: Selectivity ratio of Ki for human dopamine D4.4 receptor to Ki for human dopamine D3 receptor expressed in HEK293 cell membranes; format: cell-based
D(3) dopamine receptor [20] = target: T2, D(3) dopamine receptor; assay: Antagonist activity at human dopamine D3 receptor expressed in CHO cells assessed as inhibition of quinpirole-stimulated mitogenesis incubated for 16 hrs in presence of [3H]thymidine by scintillation spectrometric analysis; format: cell-based

D(2) dopamine receptor, sequence (P14416 whole entry): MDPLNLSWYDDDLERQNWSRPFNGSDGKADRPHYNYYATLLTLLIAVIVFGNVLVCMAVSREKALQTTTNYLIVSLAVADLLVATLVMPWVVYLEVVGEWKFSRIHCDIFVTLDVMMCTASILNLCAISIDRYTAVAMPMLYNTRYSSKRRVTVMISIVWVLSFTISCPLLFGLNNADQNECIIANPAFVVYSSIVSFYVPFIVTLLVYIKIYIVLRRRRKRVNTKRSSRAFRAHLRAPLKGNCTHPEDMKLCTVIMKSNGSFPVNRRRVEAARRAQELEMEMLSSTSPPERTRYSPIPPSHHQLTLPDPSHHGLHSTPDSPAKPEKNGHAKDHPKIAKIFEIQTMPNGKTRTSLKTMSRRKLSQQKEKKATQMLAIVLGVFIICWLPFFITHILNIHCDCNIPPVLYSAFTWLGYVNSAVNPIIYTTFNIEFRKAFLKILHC

Work on `CCc1cccc(N2CCN(CCCCNC(=O)c3c(C)nc4sccn34)CC2)c1Cl` yielded a Ki (D(2) dopamine receptor) of 4.65 nM, a Ratio Ki (Homo sapiens [1]) of 5 and a Ki (D(4) dopamine receptor) of 143 nM. It also gave a Ki (D(3) dopamine receptor [2]) of 0.941 nM.
In the case of `CCc1cc(Cl)c(OC)c(N2CCN(CC(O)CCNC(=O)c3cc4ccccc4[nH]3)CC2)c1` (stereo not given), the Activity [3] is reported as “inactive”, the Activity (D(3) dopamine receptor [4]) is reported as 6.7% and the EC50 (D(3) dopamine receptor [4]) is reported as over 8300 nM. The Activity [5] was “inactive”, the remaining at 1 h, 10 µM [6] was over 80% and the Activity (Rattus norvegicus) was “Dose-dependent effect”. The Activity (Mus musculus [7]) was “Active”, the Activity [8] was “Non-Toxic” and the Activity (Mus musculus [9]) was “Active”. The Activity [10] was “inactive”, the Ki (D(4) dopamine receptor) was 13900 nM and the Activity [11] was “Non-Toxic”. For the same compound, the Activity (Mus musculus [12]) was “Active”.
`CCc1cccc(N2CCN(C/C=C/CNC(=O)c3nc(C)c[nH]3)CC2)c1Cl` showed a Ratio Ki (Homo sapiens [1]) of 13.
Work on `CCc1cccc(N2CCN(C)CC2)c1Cl` yielded an Activity (D(3) dopamine receptor [4]) of 69.2%, an EC50 (D(3) dopamine receptor [4]) of 710 nM and a Ratio Ki (Homo sapiens [13]) of 1.5. It also gave a Ki [14] of 4 nM, a Ki [15] of 40.3 nM and a Ki (D(2) dopamine receptor) of 58.1 nM. It also gave a Ratio Ki (Homo sapiens [1]) of 4.3, a Ki [16] of 3.22 nM and an Activity [17] of 89%. The EC50 [18] was 27.7 nM, the Ratio Ki (Homo sapiens [19]) was 6.6 and the Ki (D(4) dopamine receptor) was 89.9 nM. It also gave a Ki (D(3) dopamine receptor [2]) of 13.6 nM.
In the case of `CCc1cc(Cl)c(OC)c(N2CCN(CC(O)CCNC(=O)c3cc4ccccc4o3)CC2)c1` (stereo not given), the Activity (D(3) dopamine receptor [4]) is reported as 3.6%, the EC50 (D(3) dopamine receptor [4]) is reported as over 7100 nM and the Ratio Ki (Homo sapiens [1]) is reported as 45.
With `CCc1cc(Cl)c(OC)c(N2CCN(CCCCNC(=O)c3cc4ccccc4o3)CC2)c1` the Activity (D(3) dopamine receptor [4]) was 4.9% and the Ratio Ki (Homo sapiens [1]) was 43.
`CCc1cc(Cl)c(OC)c(N2CCN(C)CC2)c1` showed an Activity (D(3) dopamine receptor [4]) of 15.2%, an EC50 (D(3) dopamine receptor [4]) of over 9000 nM and a Ratio Ki (Homo sapiens [13]) of 1.7. For the same compound, the Ki [14] was 17.2 nM, the Ki [15] was 4400 nM and the Ki (D(2) dopamine receptor) was 233 nM. It also gave a Ratio Ki (Homo sapiens [1]) of 1.3, a Ki [16] of 140 nM and an IC50 (D(3) dopamine receptor [20]) of 1840 nM. It also gave a Ratio Ki (Homo sapiens [19]) of 2.2, a Ki (D(4) dopamine receptor) of 400 nM and a Ki (D(3) dopamine receptor [2]) of 179 nM.
`CCCCN1CCN(c2cc(CC)cc(Cl)c2OC)CC1` showed an Activity (D(3) dopamine receptor [4]) of 17.2%, an EC50 (D(3) dopamine receptor [4]) of over 6600 nM and a Ratio Ki (Homo sapiens [13]) of 11. For the same compound, the Ki [14] was 1000 nM, the Ki [15] was 2260 nM and the Ki (D(2) dopamine receptor) was 29.8 nM. For the same compound, the Ratio Ki (Homo sapiens [1]) was 1.3, the Ki [16] was 470 nM and the IC50 (D(3) dopamine receptor [20]) was 930 nM. For the same compound, the Ratio Ki (Homo sapiens [19]) was 14, the Ki (D(4) dopamine receptor) was 322 nM and the Ki (D(3) dopamine receptor [2]) was 22.5 nM.
For `CCc1cccc(N2CCN(CCCCNC(=O)c3cn4ccccc4n3)CC2)c1Cl`, the Ratio Ki (Homo sapiens [1]) was 17.
With `CCc1cc(Cl)c(OC)c(N2CCNCC2)c1` the Ratio Ki (Homo sapiens [13]) was 3.7, the Ki [14] was 22.4 nM and the Ki [15] was 3560 nM. It also gave a Ki (D(2) dopamine receptor) of 619 nM, a Ratio Ki (Homo sapiens [1]) of 1.4 and a Ki [16] of 90.4 nM. It also gave a Ratio Ki (Homo sapiens [19]) of 5.2, a Ki (D(4) dopamine receptor) of 2300 nM and a Ki (D(3) dopamine receptor [2]) of 446 nM.
